In ChEMBL document CHEMBL1127474, “Synthesis and antifungal activity of novel cationic pneumocandin B(o) derivatives” (J Med Chem, 1994):
≈ marks a conversion by molar mass, not a printed value. *1 amine or outer side, *2 acyl side, *3 side chain or, on linkers, in order; H or OH if unused. Where a SMILES comes first, the peptide text is derived from it. Bridges are numbered along the chain shown (N, C = ends). [ ]: non-standard residue; d: D form. The star is where a group is joined. Orn(4R-OH,5R-OH) = O=C([C@H](C[C@@H](O)[C@@H](O)N[*:3])N[*:1])[*:2]; hTyr(3S-OH,4S-OH) = N[C@H](C(=O)O)[C@H](O)[C@@H](O)c1ccc(O)cc1; Gln(3R-OH) = NC(=O)C[C@@H](O)[C@H](N)C(=O)O; Orn(3R-OH) = NCC[C@@H](O)[C@H](N)C(=O)O; Pro(3S-OH) = O=C(O)[C@H]1NCC[C@@H]1O; Hyp = O=C(O)[C@@H]1C[C@@H](O)CN1; X1 = CCC(C)CC(C)CCCCCCCCC(=O)*

Experiments:
Assay type in all cases: functional
Kluyveromyces marxianus = assay: In vitro minimum fungicidal concentration (MFC) against Candida pseudotropicalis (MY 2099)
Method in brief: (§1)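 Whole-cell broth microdilution assay against reference and clinical Candida isolates; the MFC is the median of at least four duplicate determinations.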

Mus musculus [1] = assay: In vivo minimum dose administered intraperitoneally b.i.d. which decreases Candida albicans (MY 1055) colony forming units by 99.9% in target organ kidney assay
Method in brief: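 Target organ kidney assay in congenitally immunodeficient DBA/2 mice infected with C. albicans MY1055 and dosed ip twice daily. Kidney CFU/g is compared with untreated controls, and ED99.9 is the lowest dose giving a 99.9% reduction.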

Candida tropicalis = assay: In vitro minimum fungicidal concentration (MFC) against Candida tropicalis (MY 1012); method in brief: as §1
Candida albicans [2] = assay: In vitro concentration causing 50% inhibition of beta-(1,3)-D-glucan synthesis in a Candida albicans (MY 1208) membrane assay
Candida parapsilosis = assay: In vitro minimum fungicidal concentration (MFC) against Candida parapsilosis (MY 1010); conditions: Lodderomyces parapsilosis; method in brief: as §1
Rattus norvegicus = assay: In vivo minimum dose administered subcutaneously b.i.d. which decreases the lung cyst count by 90% using PCP model in dexamethasone-immunosuppressed rats
Method in brief: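 Acute Pneumocystis carinii pneumonia model in dexamethasone-immunosuppressed Sprague-Dawley rats dosed sc twice daily for 4 days. Lung cyst counts are compared with untreated controls, and ED90 is the lowest dose giving a 90% reduction.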

Candida albicans [3] = assay: In vitro minimum fungicidal concentration (MFC) against Candida albicans (MY 1208); conditions: in the assay text read “MY 1028” for “MY 1208”; method in brief: as §1
Candida albicans [4] = assay: In vitro minimum fungicidal concentration (MFC) against Candida albicans (MY 1055); method in brief: as §1
Mus musculus [5] = assay: In vivo dose administered ip bid on days 0-4 which increases the 28-day survival rate of Aspergillus fumigatus by 50%; conditions: 672 h
Method in brief: (§2)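 DBA/2 mice with disseminated A. fumigatus (MF5668) infection; compound given ip twice daily on days 0–4. Survival followed for 28 days; ED50 taken as the dose that raises the 28-day survival rate by 50%.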

Mus musculus [6] = assay: In vivo dose administered intraperitoneally bid on days 0-4 which increases the 28-day survival rate of Aspergillus fumigatus by 50%; conditions: ip, 672 h; method in brief: as §2

SMILES | MFC (Kluyveromyces marxianus) | ED99.9 (Mus musculus [1]) | MFC (Candida tropicalis) | IC50 (Candida albicans [2]) | MFC (Candida parapsilosis) | ED90 (Rattus norvegicus) | MFC (Candida albicans [3]) | MFC (Candida albicans [4]) | ED50 (Mus musculus [5]) | ED50 (Mus musculus [6])
CCC(C)CC(C)CCCCCCCCC(=O)N[C@H]1C[C@@H](O)[C@@H](OCCN)NC(=O)[C@@H]2[C@@H](O)CCN2C(=O)[C@H]([C@H](O)CC(N)=O)NC(=O)[C@H]([C@H](O)[C@@H](O)c2ccc(O)cc2)NC(=O)[C@@H]2C[C@@H](O)CN2C(=O)[C@H]([C@@H](C)O)NC1=O (stereo not given in full) | 1 µg/mL (≈ 0.902 µM) | 0.78 mg/kg | 0.25 µg/mL (≈ 0.226 µM) | 11 nM | 1 µg/mL (≈ 0.902 µM) | 0.037 mg/kg | 0.125 µg/mL (≈ 0.113 µM) | 0.125 µg/mL (≈ 0.113 µM) | 0.06 mg/kg | 
CCC(C)CC(C)CCCCCCCCC(=O)N[C@H]1C[C@@H](O)[C@@H](O)NC(=O)[C@@H]2[C@@H](O)CCN2C(=O)[C@H]([C@H](O)CCN)NC(=O)[C@H]([C@H](O)[C@@H](O)c2ccc(O)cc2)NC(=O)[C@@H]2C[C@@H](O)CN2C(=O)[C@H]([C@@H](C)O)NC1=O (stereo partly drawn) (X1-[Orn(4R-OH,5R-OH)]T[Hyp][hTyr(3S-OH,4S-OH)][Orn(3R-OH)][Pro(3S-OH)]; lactam 1-C) | 0.125 µg/mL (≈ 0.119 µM) | 0.375 mg/kg | < 0.06 µg/mL | 10 nM | 0.125 µg/mL (≈ 0.119 µM) | 0.037 mg/kg | < 0.06 µg/mL | < 0.06 µg/mL | > 20 mg/kg | 
CCC(C)CC(C)CCCCCCCCC(=O)N[C@H]1C[C@@H](O)[C@@H](O)NC(=O)[C@@H]2[C@@H](O)CCN2C(=O)[C@H]([C@H](O)CC(N)=O)NC(=O)[C@H]([C@H](O)[C@@H](O)c2ccc(O)cc2)NC(=O)[C@@H]2C[C@@H](O)CN2C(=O)[C@H]([C@@H](C)O)NC1=O (stereo partly drawn) (X1-[Orn(4R-OH,5R-OH)]T[Hyp][hTyr(3S-OH,4S-OH)][Gln(3R-OH)][Pro(3S-OH)]; lactam 1-C) | 1 µg/mL (≈ 0.939 µM) | 6 mg/kg | 0.125 µg/mL (≈ 0.117 µM) |  | 2 µg/mL (≈ 1.88 µM) | 0.15 mg/kg | 0.25 µg/mL (≈ 0.235 µM) | 0.5 µg/mL (≈ 0.469 µM) |  | > 20 mg/kg
CCC(C)CC(C)CCCCCCCCC(=O)N[C@H]1C[C@@H](O)[C@@H](OCCN)NC(=O)[C@@H]2[C@@H](O)CCN2C(=O)[C@H]([C@H](O)CCN)NC(=O)[C@H]([C@H](O)[C@@H](O)c2ccc(O)cc2)NC(=O)[C@@H]2C[C@@H](O)CN2C(=O)[C@H]([C@@H](C)O)NC1=O (stereo not given in full) | < 0.06 µg/mL | 0.09 mg/kg | < 0.06 µg/mL | 1 nM | 0.125 µg/mL (≈ 0.114 µM) | 0.019 mg/kg | < 0.06 µg/mL | 0.125 µg/mL (≈ 0.114 µM) | 0.03 mg/kg | 
